Data published in ChEMBL document CHEMBL1140497, “The molecular pruning of a phosphoramidate peptidomimetic inhibitor of prostate-specific membrane antigen” (Bioorg Med Chem, 2007).

Experiments:
[1] = target: Glutamate carboxypeptidase 2 (Homo sapiens, UniProt Q04609); assay: Inhibition of PSMA
Summary of the method: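 Purified PSMA in 50 mM Tris pH 7.4, diluted to give 15–20% substrate conversion without inhibitor. Substrate PAB-Glu-γ-Glu at 10 μM final. Five serial inhibitor dilutions spanning 10–90% inhibition. 15 min at 37 °C with shaking. Stopped with methanolic TFA, buffered with K2HPO4, centrifuged. Supernatant quantified by HPLC; IC50 calculated.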

[2] = system: prostate-specific antigen; assay: Half life at pH 6.8 in presence of prostate-specific antigen; format: ADME; conditions: prostate-specific antigen (enzyme incubation)

Glutamate carboxypeptidase 2, sequence (Q04609 whole entry): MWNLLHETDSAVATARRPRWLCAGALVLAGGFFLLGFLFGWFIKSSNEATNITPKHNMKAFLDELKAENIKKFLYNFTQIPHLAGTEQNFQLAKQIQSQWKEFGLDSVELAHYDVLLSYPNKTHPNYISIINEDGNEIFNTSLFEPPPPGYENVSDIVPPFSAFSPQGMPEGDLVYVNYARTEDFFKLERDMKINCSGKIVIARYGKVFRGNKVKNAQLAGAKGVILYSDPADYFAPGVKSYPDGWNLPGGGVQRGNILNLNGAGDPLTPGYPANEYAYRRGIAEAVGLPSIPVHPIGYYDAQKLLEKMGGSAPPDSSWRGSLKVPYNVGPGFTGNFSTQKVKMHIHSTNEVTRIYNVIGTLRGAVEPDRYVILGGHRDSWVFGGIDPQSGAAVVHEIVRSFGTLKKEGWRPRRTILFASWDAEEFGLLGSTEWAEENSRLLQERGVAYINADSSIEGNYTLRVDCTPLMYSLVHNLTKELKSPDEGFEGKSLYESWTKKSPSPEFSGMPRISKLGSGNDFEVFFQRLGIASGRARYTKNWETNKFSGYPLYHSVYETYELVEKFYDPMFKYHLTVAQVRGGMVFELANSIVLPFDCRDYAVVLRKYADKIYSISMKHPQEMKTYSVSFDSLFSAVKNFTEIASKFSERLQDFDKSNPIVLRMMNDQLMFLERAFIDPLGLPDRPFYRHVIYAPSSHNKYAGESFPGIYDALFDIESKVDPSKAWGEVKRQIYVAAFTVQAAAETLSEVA

Row | SMILES | IC50 [1] | half-life [2]
1 | CN(C(=O)c1ccccc1)[C@@H](COP(=O)(O)N[C@@H](CCC(=O)O)C(=O)O)C(=O)O | 55 nM | 
2 | O=C([O-])CC[C@H](NP(=O)([O-])OC[C@H](NC(=O)c1ccccc1)C(=O)[O-])C(=O)[O-].[K+].[K+].[K+].[K+] | 35 nM | 6.8 h
3 | O=C(O)CC[C@H](NP(=O)(O)OCCNC(=O)c1ccccc1)C(=O)O | 1800 nM | 
4 | O=C(O)CC[C@H](NP(=O)(O)OC[C@@H](NC(=O)c1ccccc1)C(=O)O)C(=O)O | 700 nM | 
5 | O=C(O)CC[C@H](NP(=O)(O)OCC(CCc1ccccc1)C(=O)O)C(=O)O (stereo partly specified) | 790 nM | 
6 | O=C(O)CC[C@H](NP(=O)(O)OCCCCc1ccccc1)C(=O)O | 180 nM | 
7 | CN(CCOP(=O)(O)N[C@@H](CCC(=O)O)C(=O)O)C(=O)c1ccccc1 | 280 nM | 
8 | O=C(O)CC[C@H](NP(=O)(O)O)C(=O)O [listing 1 of 2 here] | 0.86 nM | 
9 | O=C(O)CC[C@H](NP(=O)(O)O)C(=O)O [listing 2 of 2 here] | 2.3 nM | 
10 | O=C(O)CC[C@H](OP(=O)(O)O)C(=O)O | 15 nM | 
